VIM-2 inhibitor: VIM-2 metallo-beta-lactamase inhibitors, primary screen, biochemical, epi-absorbance readout, Pseudomonas aeruginosa enzyme | purified VIM-2, nitrocefin hydrolysis, epi-absorbance fluorescence | inhibition, % at 5.6 µM | 0.89% of 290,000 active | AID 1527, 2009;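 active means inhibition above the mean of all tested compounds plus 3 SD, cutoff set per screening run, cut at about 7.5% in these data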;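 further: red hydrolysis product quenches plate fluorescence so inhibitors raise well fluorescence; 0% = enzyme with DMSO and 100% = DMSO without enzyme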
ATG4B inh: ATG4B protease inhibitors, primary screen, biochemical, fluorescence, uHTS | Cysteine protease ATG4B (Homo sapiens), Q9Y4P1 | inhibition, % at 8.33 µM | 0.51% of 340,000 active | ATG4B cleavage of LC3-PLA2, NBD-HPC fluorescence, 1 h | AID 504462, 2011; in the data active means inhibition above about 40%
IMP-1 inh-1: IMP-1 metallo-beta-lactamase inhibitors, primary screen, biochemical, epi-absorbance readout, Pseudomonas aeruginosa enzyme; inhibition, % at 5.6 µM; AID 1556, 2009; purified IMP-1, nitrocefin hydrolysis, epi-absorbance fluorescence; 0.45% of 290,000 active; metallo-beta-lactamase IMP-1 (Pseudomonas aeruginosa);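 active means inhibition above the mean plus 3 SD of all compounds in the same screening run, cut at about 4.5% in these data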;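 further: 0% = IMP-1 with DMSO and 100% = DMSO wells lacking enzyme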
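Test system: recombinant IMP-1 enzyme, purified / Medium: HEPES buffer pH 7.1 with ZnSO4 and Brij 35 / Doses: single dose, 5.6 µM / Times: 25 °C, 15 min preincubation, 25 min reaction / Detection: Epi-absorbance via hydrolysed-nitrocefin quenching of white-plate fluorescence, 480/530 nm, EDTA stop / Evaluation: percent inhibition from optical density relative to buffer-blank wells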
HKDC1 inhibitor: HKDC1 hexokinase inhibitors, primary screen, biochemical, fluorescence, uHTS. Q2TB90. recombinant HKDC1, G6PDH/diaphorase resazurin coupled fluorescence. inhibition, % at 20 µM. 0.16% of 340,000 active;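 active means inhibition above about 35% when tested at 20 µM, limit read from the data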;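 further: plate controls were DMSO wells with enzyme for no effect and DMSO wells lacking enzyme for full effect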
Target sequence (Q2TB90 whole entry, looked up): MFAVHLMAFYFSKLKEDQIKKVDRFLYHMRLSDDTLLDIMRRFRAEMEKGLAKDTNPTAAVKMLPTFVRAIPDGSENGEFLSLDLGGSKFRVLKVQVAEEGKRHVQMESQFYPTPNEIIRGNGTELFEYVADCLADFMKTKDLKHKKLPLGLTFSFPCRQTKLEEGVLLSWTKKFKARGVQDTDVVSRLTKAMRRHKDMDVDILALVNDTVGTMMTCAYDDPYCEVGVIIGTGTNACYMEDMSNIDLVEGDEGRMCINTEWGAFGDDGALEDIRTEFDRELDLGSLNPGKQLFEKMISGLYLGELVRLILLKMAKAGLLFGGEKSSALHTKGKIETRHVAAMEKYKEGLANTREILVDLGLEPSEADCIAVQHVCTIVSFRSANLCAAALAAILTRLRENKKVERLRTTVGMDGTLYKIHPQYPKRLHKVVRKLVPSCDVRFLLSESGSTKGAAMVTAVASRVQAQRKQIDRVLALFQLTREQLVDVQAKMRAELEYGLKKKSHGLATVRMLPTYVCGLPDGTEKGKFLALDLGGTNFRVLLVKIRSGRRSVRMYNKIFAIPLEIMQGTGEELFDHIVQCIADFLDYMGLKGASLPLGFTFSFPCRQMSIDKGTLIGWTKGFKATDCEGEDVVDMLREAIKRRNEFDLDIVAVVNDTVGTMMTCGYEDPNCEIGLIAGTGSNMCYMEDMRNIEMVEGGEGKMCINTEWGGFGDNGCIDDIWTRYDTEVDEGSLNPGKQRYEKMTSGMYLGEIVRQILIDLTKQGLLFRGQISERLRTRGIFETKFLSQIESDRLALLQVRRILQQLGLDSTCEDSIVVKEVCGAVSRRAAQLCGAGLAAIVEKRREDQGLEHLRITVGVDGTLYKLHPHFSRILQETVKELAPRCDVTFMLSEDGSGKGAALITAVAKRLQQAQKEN
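test system = in-house recombinant HK5 (HKDC1) enzyme | amount = HKDC1 at 5 µg/mL | control set = DMSO-enzyme wells negative, buffer-substituted wells positive | compound = one dose of 20 µM, 1% DMSO | schedule = reaction time 90 min, room temperature, protected from light | technique = resorufin fluorescence at 613 nm | reagent = glucose with 1 mM ATP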
PvdQ acylase: P. aeruginosa PvdQ acylase inhibitors, primary screen, biochemical, fluorescence, plate reader and imaging, single point; PvdQ acylase [Pseudomonas aeruginosa LESB58]; purified PvdQ acylase; inhibition, % at 10 µM; 0.063% of 340,000 active; in the data active means inhibition above about 30%, passing the limit was not always enough;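 further: 0% = vehicle neutral wells and 100% = reference inhibitor wells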
beta cell repl: inducers of MIN6 beta-cell proliferation, primary screen, ATP luminescence, uHTS | MIN6 cells proliferation, ATPlite luminescence, 48 h; cells starved in 0.2% serum; 100% = growth in 10% serum | proliferation, % at 10 µM | 0.29% of 330,000 active;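 active means compounds whose signal lies at least 3.5 SD above the mean of all wells on their plate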;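 further: 0% = DMSO-treated cells in low-serum medium and 100% = 10% serum control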
IMP-1 inh-2: IMP-1 metallo-beta-lactamase inhibitors, confirmation, selectivity assay for selective VIM-2 inhibitor project, biochemical, epi-absorbance readout, triplicate | shares compounds with VIM-2 inhibitor | purified IMP-1, nitrocefin hydrolysis, epi-absorbance fluorescence | inhibition, % at 5.6 µM | 1,300 tested, under 10 active; call rule not given here;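 further: 0% = enzyme with vehicle and 100% = vehicle without enzyme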
VIM-2 FRET ctr: VIM-2 inhibitors in FRET format, confirmation, artefact control for selective VIM-2 inhibitor project, biochemical, epi-absorbance artifact exclusion. purified VIM-2, CCF2 FRET substrate hydrolysis. 23% of 1,300 active. inhibition, % at 5.6 µM. AID 1857, 2009. shares compounds with VIM-2 inhibitor;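 active means inhibition above the mean of all tested compounds plus 3 SD, cut at about 19% in these data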;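 further: 0% = VIM-2 plus DMSO and 100% = no enzyme wells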
TEM-1 inh: TEM-1 serine beta-lactamase inhibitors, counter-screen for VIM-2 inhibitor project, biochemical, epi-absorbance, HTS | shares compounds with VIM-2 inhibitor | Purified TEM-1, nitrocefin hydrolysis, epi-absorbance fluorescence | inhibition, % at 5.6 µM | 3% of 1,300 active | AID 1866, 2009;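 active means inhibition above that campaign's mean inhibition plus 3 SD, cut at about 0.46% in these data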;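 further: 0% = TEM-1 with DMSO and 100% = TEM-1 with 100 µM potassium clavulanate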
VIM-2 confirm 2: VIM-2 metallo-beta-lactamase inhibitors, confirmation, biochemical, epi-absorbance, hits shared with IMP-1 screen | AID 2187, 2009 | 96% of 1,300 active | purified VIM-2, nitrocefin hydrolysis | inhibition, % at 5.6 µM | shares compounds with VIM-2 inhibitor;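 active means inhibition of the VIM-2 beta-lactamase enzyme above about 11% from the earlier first-round screen, limit read from the data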;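 further: 0% = VIM-2 with DMSO and 100% = buffer wells without enzyme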
Numbers without * were called inactive; / = no result given. This is a sample that favours compounds with a hit; in the whole collection about 2% have one here.

SMILES	VIM-2 inhibitor	ATG4B inh	IMP-1 inh-1	HKDC1 inhibitor	PvdQ acylase	beta cell repl	IMP-1 inh-2	VIM-2 FRET ctr	TEM-1 inh	VIM-2 confirm 2
Cc1cccn2c(=O)c3cc(C(=O)NC4CCCC4)sc3nc12	16.6*	-3.6	-0.3	4.7	3.6	3.3	-2.2	-4.6	-1.8	15.3*
O=C(COc1ccccc1Cl)NC(=S)Nc1ccccc1N1CCCC1	18.2*	5.6	-1.2	6.8	-8.2	-2.9	-2.3	20.0*	-6.5	5.2
Cc1nn2c(-c3ccc(F)cc3)ccnc2c1Cl	59.2*	4.3	-2.2	-4.6	-5.4	-2.9	-3.4	-3.8	-5.4	70.0*
Nc1ccc(Sc2ccccc2Cl)nc1	/	-2.0	/	-2.4	-10.2	0.2	/	/	/	/
C=CC[n+]1ccn(-c2nc3ccccc3nc2[N-]S(=O)(=O)c2cccs2)c1	21.9*	-4.2	-4.2	-6.6	-14.2	-3.9	-2.4	8.8	-5.8	16.5*
Cc1ccc(C2(c3ccccc3)NC(=O)N(CC(=O)NCc3ccccc3)C2=O)cc1C (stereo not drawn)	/	-16.1	/	0.7	-13.4	-5.0	/	/	/	/
NC(=O)C1CCN(Cc2nc3cc(C(F)(F)F)ccc3c(=O)[nH]2)CC1	-2.8	-10.0	-5.4	3.4	-1.5	-0.4	/	/	/	/
Oc1ccc(-c2nccc(-c3ccc(F)cc3)n2)cc1	15.8*	-20.6	-1.8	1.7	10.8	2.8	-2.4	-5.6	-3.7	30.8*
CC1CCN(CCCNC(=O)c2cc3c(Cl)nc4ccccc4c3s2)CC1	23.2*	-20.4	0.5	-3.0	-17.7	-5.9	-2.3	8.6	-4.1	32.4*
COc1ccc2c(C)cc3n[nH]c(=S)n3c2c1	12.8*	4.6	-1.8	18.8	-9.1	0.5	-3.0	21.0*	-7.2	19.1*
COc1ccc(CNC(=O)[C@H](CCSC)NC(=O)N2CCn3c2nc2ccccc23)cc1	-2.6	-16.9	-1.6	1.0	-10.4	1.6	/	/	/	/
CCc1ccc(OCC(=O)Nc2nnc(C3CCCC3)s2)cc1	-6.5	1.5	-1.6	4.2	-13.2	-1.3	/	/	/	/
COc1cccc(-c2coc3c(C)c4oc(=O)c(CCC(=O)O)c(C)c4cc23)c1	14.7*	5.1	-3.2	1.9	8.4	-3.6	-2.7	5.8	-10.2	21.9*
N#CCSc1ncnc2sc3c(c12)CCC3	1.2	10.1	-1.7	3.8	-1.2	3.0	/	/	/	/
Cc1ccc(OCCSc2nc(NC(C)C)nc(NC(C)C)n2)cc1	-2.1	12.4	-3.1	1.0	-13.5	0.0	/	/	/	/
O=C(c1ccc(OC2CCN(CCc3ccccc3)CC2)cc1)N1CCCCC1CCCO (stereo not drawn)	0.0	-5.5	-0.5	-1.6	-12.5	-4.2	/	/	/	/
CCN1CCN(CCNC(=O)CCc2c(C)c3c(C)nn(-c4ccccc4)c3n(C)c2=O)CC1	19.0*	-6.0	-3.9	-1.9	-3.5	-6.5	-3.0	-1.2	-2.8	30.1*
CCCN1CCN(C(=O)C(C)n2nc(C)c3sc4ccccc4c3c2=O)CC1 (stereo not drawn)	28.6*	-11.0	-2.6	0.4	-16.7	7.2	-2.4	-3.6	-4.7	36.4*
COc1ccc(C#Cc2ccc3c(c2)c(=O)c2ccccc2n3C)cc1	15.4*	-12.3	4.2	0.1	0.0	6.6	-1.6	3.2	-3.8	13.9*
COc1ccc2c(c1)oc(=O)c1ccccc12	8.3*	-6.6	-0.3	0.0	-4.6	0.6	-3.4	0.5	-6.0	15.1*
Cc1c(OCC(=O)NC2CC(C)(C)NC(C)(C)C2)ccc2c3c(c(=O)oc12)CCC3	32.3*	10.7	-3.5	-1.3	-15.9	-0.2	-1.1	0.8	-12.9	44.2*
COc1ccc(OC)c2c1C(=O)c1ccccc1C2=O	7.0	-17.2	-1.4	19.0	/	-2.4	/	/	/	/
Cc1nc(NCCCn2ccnc2)c2ccccc2n1	19.9*	-3.0	-1.5	-7.0	-1.6	-1.3	-3.7	-1.2	-6.1	35.4*
CCCNC(=O)[C@H](Cc1c[nH]c2ccccc12)NC(=O)c1ccccc1Cl	-0.2	1.8	-0.7	-10.1	-13.9	-0.5	/	/	/	/
CN(CC(=O)Nc1ccc(Cl)cc1)C(=O)CNC(=O)c1cccs1	/	1.1	/	-0.3	-0.6	4.0	/	/	/	/
SMILES	VIM-2 inhibitor	ATG4B inh	IMP-1 inh-1	HKDC1 inhibitor	PvdQ acylase	beta cell repl	IMP-1 inh-2	VIM-2 FRET ctr	TEM-1 inh	VIM-2 confirm 2
CC1CCN(CC(=O)Nc2ccccc2C(=O)c2ccccc2)CC1	-2.5	-8.7	-1.8	-6.3	-5.1	3.2	/	/	/	/
O=C(COn1nnc2ccc(Cl)cc21)NC1CCS(=O)(=O)C1 (stereo not drawn)	/	6.3	/	-2.9	7.7	3.3	/	/	/	/
O=C(CCC(=O)c1cccs1)NCc1cccc(C(F)(F)F)c1	/	13.9	/	0.9	-7.2	-4.0	/	/	/	/
COc1ccc(-c2nc3nc(C)cc(C)n3n2)cc1	-1.5	-11.9	-3.9	4.6	-6.0	-4.7	/	/	/	/
CCCN(CCC)C(=O)c1cc2c(=O)n3cccc(C)c3nc2s1	12.5*	0.4	-2.8	2.7	-17.8	2.3	-3.5	-1.7	-4.9	17.4*
CCN(CC)S(=O)(=O)c1cc(Cl)ccc1OC	-2.1	-7.7	-2.4	-7.5	-16.8	-1.6	/	/	/	/
O=C(NCCN1CCOCC1)C1CCN(c2ncnc3c2sc2cccc(F)c23)CC1	22.6*	-10.6	-1.2	3.8	-7.6	-3.5	-1.8	3.2	-7.1	36.7*
CC1CCCCC1n1c(-c2cccnc2)n[nH]c1=S (stereo not drawn)	19.1*	0.6	-2.5	-4.8	12.1	-1.6	-2.6	49.3*	-6.7	31.7*
O=C(NCc1cccnc1)c1ccc(NC(=O)c2ccc([N+](=O)[O-])cc2)cc1	-0.5	1.7	0.0	-1.3	6.6	-6.6	/	/	/	/

From PubChem
